Measured values as given in paper PMC10449099 (The Journal of Pharmacology and Experimental Therapeutics, 2023).
Values belong to the compound of their own block, whether it stands above or below them.

What was measured:
[1] = test system: hKir6.1 mutations, particularly V65M, C176S and E189K; experiment: DiBAC4; type: cell-based, human; conditions: for sensitivity of mutation-caused hyperpolarization to reversal by inhibitor: basal activity without KCO, hKir6.1 mutations, particularly V65M, C176S, E189K
Summary of the method: (§1)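 Stable landing-pad HEK293 lines expressing hKir6.1/hSUR2B mutants were induced with doxycycline (4 μg/ml) and grown 1 day on poly-L-lysine. Cells were washed in low-K buffer (1 mM KCl, HEPES, pH 7.4), then incubated ≥30 min with 3 μM DiBAC4(3) plus blocker (glibenclamide, repaglinide or PNU37883A), without opener. Cells were segmented by red fluorescence, background-subtracted and mean-intensity averaged over duplicate images.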

Kir6.1[D338E] = Kir6.1[D338E] (Homo sapiens, UniProt O60706+Q15842, D338E); experiment: DiBAC4; type: cell-based; conditions: basal activity without KCO; printed hKir6.1[G338E]
Kir6.1[D338E], sequence (Q15842 whole entry D338E): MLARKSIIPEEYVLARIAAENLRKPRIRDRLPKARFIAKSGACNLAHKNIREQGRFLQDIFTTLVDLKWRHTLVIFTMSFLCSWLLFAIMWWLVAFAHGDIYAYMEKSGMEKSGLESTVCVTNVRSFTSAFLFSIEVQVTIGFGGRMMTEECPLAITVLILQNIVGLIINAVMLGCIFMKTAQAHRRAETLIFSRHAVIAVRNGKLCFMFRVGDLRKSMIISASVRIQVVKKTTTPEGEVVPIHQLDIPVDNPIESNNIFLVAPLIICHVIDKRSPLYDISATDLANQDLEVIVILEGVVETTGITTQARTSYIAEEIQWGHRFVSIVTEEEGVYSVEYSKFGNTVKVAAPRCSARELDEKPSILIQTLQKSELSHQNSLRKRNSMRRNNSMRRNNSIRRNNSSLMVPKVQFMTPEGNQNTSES
Kir6.1[D338E], sequence (O60706 1-1549 isoform O60706-2, stated change not applied): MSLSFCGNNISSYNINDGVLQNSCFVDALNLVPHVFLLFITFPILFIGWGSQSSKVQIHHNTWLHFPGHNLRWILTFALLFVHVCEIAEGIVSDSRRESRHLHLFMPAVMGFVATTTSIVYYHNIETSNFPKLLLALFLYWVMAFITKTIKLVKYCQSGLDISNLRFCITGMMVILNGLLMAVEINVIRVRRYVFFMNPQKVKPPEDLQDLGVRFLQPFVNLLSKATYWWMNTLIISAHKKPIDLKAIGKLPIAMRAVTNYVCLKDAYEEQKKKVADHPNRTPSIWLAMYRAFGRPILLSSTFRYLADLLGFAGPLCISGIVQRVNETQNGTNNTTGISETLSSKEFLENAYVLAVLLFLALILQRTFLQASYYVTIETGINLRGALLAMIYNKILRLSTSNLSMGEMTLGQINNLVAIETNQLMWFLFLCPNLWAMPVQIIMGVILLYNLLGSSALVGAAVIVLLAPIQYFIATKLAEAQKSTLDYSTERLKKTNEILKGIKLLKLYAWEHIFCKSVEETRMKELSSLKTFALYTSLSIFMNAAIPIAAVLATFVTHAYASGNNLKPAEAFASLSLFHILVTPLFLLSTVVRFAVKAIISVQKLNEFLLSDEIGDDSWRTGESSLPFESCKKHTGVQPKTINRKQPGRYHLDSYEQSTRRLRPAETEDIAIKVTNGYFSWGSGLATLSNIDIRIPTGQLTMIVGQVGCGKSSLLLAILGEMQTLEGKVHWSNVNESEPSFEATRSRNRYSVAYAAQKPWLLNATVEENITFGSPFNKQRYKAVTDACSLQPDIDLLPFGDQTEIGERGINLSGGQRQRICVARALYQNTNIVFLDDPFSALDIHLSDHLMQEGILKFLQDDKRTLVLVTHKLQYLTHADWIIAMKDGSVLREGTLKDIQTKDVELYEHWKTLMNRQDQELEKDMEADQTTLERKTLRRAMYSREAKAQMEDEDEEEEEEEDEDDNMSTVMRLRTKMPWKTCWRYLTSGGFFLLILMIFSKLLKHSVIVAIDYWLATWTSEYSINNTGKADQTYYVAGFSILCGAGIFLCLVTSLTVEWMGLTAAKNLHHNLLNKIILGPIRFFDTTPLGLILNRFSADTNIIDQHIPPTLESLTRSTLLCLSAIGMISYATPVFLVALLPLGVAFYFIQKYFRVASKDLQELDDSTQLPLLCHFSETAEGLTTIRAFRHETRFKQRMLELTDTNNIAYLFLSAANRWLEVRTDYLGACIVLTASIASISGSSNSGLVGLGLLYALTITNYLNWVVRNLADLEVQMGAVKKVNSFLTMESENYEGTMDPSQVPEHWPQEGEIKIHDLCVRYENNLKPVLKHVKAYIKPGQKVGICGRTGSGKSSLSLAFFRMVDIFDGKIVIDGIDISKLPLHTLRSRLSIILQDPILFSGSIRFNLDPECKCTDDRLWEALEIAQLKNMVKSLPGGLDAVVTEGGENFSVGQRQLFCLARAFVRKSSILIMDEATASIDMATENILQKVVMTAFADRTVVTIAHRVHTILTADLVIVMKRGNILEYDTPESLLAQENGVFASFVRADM

hKir6.1[A46V] = hKir6.1[A46V] (Homo sapiens, UniProt O60706+Q15842, A46V); experiment: DiBAC4; type: cell-based; conditions: basal activity without KCO
hKir6.1[A46V], sequence (Q15842 whole entry A46V): as the sequence (Q15842 whole entry D338E) above, with A46V, E338D counted along it
hKir6.1[A46V], sequence (O60706 1-1549 isoform O60706-2, stated change not applied): as the sequence (O60706 1-1549 isoform O60706-2, stated change not applied) above
Summary of the method: as §1

[2] = test system: hSUR2B mutations (A478V, R1154Q, indel1055); experiment: DiBAC4; type: cell-based, human; conditions: for reversal of mutation-caused hyperpolarization by inhibitor: basal activity without KCO, hSUR2B A478V, R1154Q, indel1055
Summary of the method: as §1

cardiac function = conditions: ref Humphrey et al., 1996; cited from earlier work
WT hKir6.1/hSUR2B [3] = molecular target: T1, WT hKir6.1/hSUR2B (Homo sapiens, UniProt O60706+Q15842); type: cell-based; conditions: for activation of Tl influx by KCO: KCOs at presumably maximal concentrations
T1 sequence (Q15842 whole entry): as the sequence (Q15842 whole entry D338E) above, with E338D counted along it
T1 sequence (O60706 1-1549 isoform O60706-2): as the sequence (O60706 1-1549 isoform O60706-2, stated change not applied) above

hKir6.1[V65M]/hSUR2B = hKir6.1[V65M]/hSUR2B (Homo sapiens, UniProt O60706+Q15842, V65M); experiment: Thallium flux assay, Kir6.1[V65M] stable cells; type: cell-based; conditions: for activation of Tl influx by KCO: KCOs at presumably maximal concentrations, compared with WT
hKir6.1[V65M]/hSUR2B, sequence (Q15842 whole entry V65M): as the sequence (Q15842 whole entry D338E) above, with V65M, E338D counted along it
hKir6.1[V65M]/hSUR2B, sequence (O60706 1-1549 isoform O60706-2, stated change not applied): as the sequence (O60706 1-1549 isoform O60706-2, stated change not applied) above

hKir6.1/hSUR2B[R1154Q] = hKir6.1/hSUR2B[R1154Q] (Homo sapiens, UniProt O60706+Q15842, R1154Q); experiment: Thallium flux assay, SUR2B[R1154Q] stable cells; type: cell-based; conditions: KCOs at presumably maximal concentrations
hKir6.1/hSUR2B[R1154Q], sequence (Q15842 whole entry): as the sequence (Q15842 whole entry D338E) above, with E338D counted along it
hKir6.1/hSUR2B[R1154Q], sequence (O60706 1-1549 isoform O60706-2 R1154Q): as the sequence (O60706 1-1549 isoform O60706-2, stated change not applied) above, with R1154Q counted along it
Summary of the method: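 Doxycycline-induced stable HEK293 cells on poly-L-lysine were loaded 1 h with Fluozin-2 in HBSS. […] Ex 485/em 528 nm was read every 2 s for 2 min, with Tl+ added at 20 s. Blank-subtracted, pre-Tl-normalized traces were fit single-exponentially, giving initial rate at t=0; n = 3–4.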

WT hKir6.1/hSUR2B [4] = molecular target: T1, WT hKir6.1/hSUR2B; experiment: DiBAC4; type: cell-based; conditions: WT cells
Summary of the method: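 WT hKir6.1/hSUR2B and untransfected landing-pad HEK293 cells were loaded ≥30 min with 3 μM DiBAC4(3) in 1 mM K+ buffer. […] Background-subtracted mean cell fluorescence was normalized to untreated cells, n = 4–6. K conductance was estimated with a simplified Goldman-Hodgkin-Katz equation.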

hKir6.1[C176S]/hSUR2B = hKir6.1[C176S]/hSUR2B (Homo sapiens, UniProt O60706+Q15842, C176S); experiment: Thallium flux assay, Kir6.1[C176S] stable cells; type: cell-based
hKir6.1[C176S]/hSUR2B, sequence (Q15842 whole entry C176S): as the sequence (Q15842 whole entry D338E) above, with C176S, E338D counted along it
hKir6.1[C176S]/hSUR2B, sequence (O60706 1-1549 isoform O60706-2, stated change not applied): as the sequence (O60706 1-1549 isoform O60706-2, stated change not applied) above

hKir6.1[E189K]/hSUR2B = hKir6.1[E189K]/hSUR2B (Homo sapiens, UniProt O60706+Q15842, E189K); experiment: Thallium flux assay, Kir6.1[E189K] stable cells; type: cell-based
hKir6.1[E189K]/hSUR2B, sequence (Q15842 whole entry E189K): as the sequence (Q15842 whole entry D338E) above, with E189K, E338D counted along it
hKir6.1[E189K]/hSUR2B, sequence (O60706 1-1549 isoform O60706-2, stated change not applied): as the sequence (O60706 1-1549 isoform O60706-2, stated change not applied) above

hKir6.1[D338E]/hSUR2B = hKir6.1[D338E]/hSUR2B (Homo sapiens, UniProt O60706+Q15842, D338E); experiment: Thallium flux assay, Kir6.1[D338E] stable cells; type: cell-based
hKir6.1[D338E]/hSUR2B, sequence (Q15842 whole entry D338E): as the sequence (Q15842 whole entry D338E) above
hKir6.1[D338E]/hSUR2B, sequence (O60706 1-1549 isoform O60706-2, stated change not applied): as the sequence (O60706 1-1549 isoform O60706-2, stated change not applied) above

[5] = test system: hKir6.1/hSUR2B with hSUR2B mutations (A478V, indel1055, R1154Q, R1154W); experiment: Thallium flux assay, all cell lines with hSUR2B mutations; type: cell-based, human; conditions: all hSUR2B mutant cell lines
Summary of the method: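 Doxycycline-induced stable hKir6.1/hSUR2B-mutant HEK293 cells on poly-L-lysine were loaded 1 h with Fluozin-2 in HBSS. […] Ex 485/em 528 nm was read every 2 s for 2 min, with Tl+ added at 20 s. Blank-subtracted traces normalized to pre-Tl fluorescence were fit with a single exponential; initial rate was the derivative at t=0.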

hKir6.1[A46V]/hSUR2B = hKir6.1[A46V]/hSUR2B (Homo sapiens, UniProt O60706+Q15842, A46V); experiment: Thallium flux assay, Kir6.1[A46V] stable cells; type: cell-based
hKir6.1[A46V]/hSUR2B, sequence (Q15842 whole entry A46V): as the sequence (Q15842 whole entry D338E) above, with A46V, E338D counted along it
hKir6.1[A46V]/hSUR2B, sequence (O60706 1-1549 isoform O60706-2, stated change not applied): as the sequence (O60706 1-1549 isoform O60706-2, stated change not applied) above

[6] = molecular target: Kir6.1/SUR2B[R1154Q] mutant channels (Homo sapiens, UniProt O60706+Q15842, R1154Q); experiment: Whole-cell patch-clamp, stably transfected R1154Q mutant channels; type: cell-based
Kir6.1/SUR2B[R1154Q] mutant channels, sequence (Q15842 whole entry): as the sequence (Q15842 whole entry D338E) above, with E338D counted along it
Kir6.1/SUR2B[R1154Q] mutant channels, sequence (O60706 1-1549 isoform O60706-2 R1154Q): as the sequence (O60706 1-1549 isoform O60706-2, stated change not applied) above, with R1154Q counted along it

hSUR2B[R1154W] = hSUR2B[R1154W] (Homo sapiens, UniProt O60706+Q15842, R1154W); experiment: DiBAC4; type: cell-based; conditions: basal activity without KCO
hSUR2B[R1154W], sequence (Q15842 whole entry): as the sequence (Q15842 whole entry D338E) above, with E338D counted along it
hSUR2B[R1154W], sequence (O60706 1-1549 isoform O60706-2 R1154W): as the sequence (O60706 1-1549 isoform O60706-2, stated change not applied) above, with R1154W counted along it
Summary of the method: as §1

SUR2[A478V] mice = conditions: ref McClenaghan et al., 2020b; cited from earlier work
gastric motility = conditions: ref York et al., 2020; cited from earlier work
WT Kir6.1/SUR2B channels = WT Kir6.1/SUR2B channels (Homo sapiens, UniProt O60706+Q15842); experiment: Whole-cell patch-clamp, stably transfected WT channels; type: cell-based; conditions: Vm -60 mV
WT Kir6.1/SUR2B channels, sequence (Q15842 whole entry): as the sequence (Q15842 whole entry D338E) above, with E338D counted along it
WT Kir6.1/SUR2B channels, sequence (O60706 1-1549 isoform O60706-2): as the sequence (O60706 1-1549 isoform O60706-2, stated change not applied) above

[7] = most SUR2B CS mutations, basal activity

- activation of Tl influx by KCO (WT hKir6.1/hSUR2B [3]; WT): activated
- activation of Tl influx by KCO (hKir6.1[V65M]/hSUR2B; hKir6.1[V65M]): enhanced activation
- activation of Tl influx by KCO (hKir6.1/hSUR2B[R1154Q]): not activated
Structure (SMILES): CC1(C)Oc2ccc(C#N)cc2C(N2CCCC2=O)C1O (centres unmarked) [cromakalim]

- activation of Tl influx by KCO (hKir6.1[V65M]/hSUR2B; hKir6.1[V65M]): measurable activation
- activation of Tl influx by KCO (hKir6.1/hSUR2B[R1154Q]): not activated
Structure (SMILES): O=C(NCCO[N+](=O)[O-])c1cccnc1 [nicorandil]
- activation of Tl influx by KCO (WT hKir6.1/hSUR2B [3]; WT): only activated by pinacidil and cromakalim

- pinacidil concentration at which Tl influx activation reached maximum (WT hKir6.1/hSUR2B [3]; WT channels): 100 µM
- activation of Tl influx by KCO (WT hKir6.1/hSUR2B [3]; WT): activated
- Hill coefficient, pinacidil activation (WT hKir6.1/hSUR2B [3]; WT, fit with eq. 3): 2.6 ± 1.0
- Hill coefficient, pinacidil activation (hKir6.1[A46V]/hSUR2B; fit with eq. 3): 1.9 ± 0.2
- channel activity at very high concentration of pinacidil (hKir6.1[V65M]/hSUR2B; Kir6.1[V65M], 300 μM pinacidil): slightly decreased
- Hill coefficient, pinacidil activation (hKir6.1[V65M]/hSUR2B; Kir6.1[V65M], fit with eq. 3): 1.2 ± 0.0
- activation of Tl influx by KCO (hKir6.1[V65M]/hSUR2B; hKir6.1[V65M]): enhanced activation
- maximum channel activity with pinacidil compared with WT (hKir6.1[C176S]/hSUR2B; Kir6.1[C176S], Tl influx dose-response): much higher
- Hill coefficient, pinacidil activation (hKir6.1[C176S]/hSUR2B; Kir6.1[C176S], fit with eq. 3): 1.2 ± 0.1
- Hill coefficient, pinacidil activation (hKir6.1[E189K]/hSUR2B; Kir6.1[E189K], fit with eq. 3): 1.3 ± 0.4
- Hill coefficient, pinacidil activation (hKir6.1[D338E]/hSUR2B; Kir6.1[D338E], fit with eq. 3): 1.7 ± 0.1
- activation of Tl influx by KCO (hKir6.1/hSUR2B[R1154Q]): not activated
- increase of whole-cell current by pinacidil (IPin/IBasal) (WT Kir6.1/SUR2B channels): ~150 fold
- increase of whole-cell current by pinacidil (IPin/IBasal) ([6]; Vm -60 mV): ~10 fold
- DiBAC4(3) signal changes at 10 μM pinacidil (WT hKir6.1/hSUR2B [4]; 10 μM pinacidil): almost saturated
- effect on membrane potential (DiBAC4(3) fluorescence) (WT hKir6.1/hSUR2B [4]; 1 mM [K+]o): dose-dependently hyperpolarized
- potency of hyperpolarization, comparison (WT hKir6.1/hSUR2B [4]; 1 mM [K+]o): more potent than diazoxide
- share of the DiBAC4(3) signal change that occurs at <3 μM pinacidil (WT hKir6.1/hSUR2B [4]; <3 μM pinacidil, activation of <20% of maximal WT conductance): ~80%
Structure (SMILES): CC(N/C(=N\C#N)Nc1ccncc1)C(C)(C)C (centres unmarked) [pinacidil]
- response of Tl-influx rate to pinacidil activation ([5]; pinacidil 100 μM): essentially insensitive

The next lines start with the compound.

Structure (SMILES): C1CCC(N=C(NC23CC4CC(CC(C4)C2)C3)N2CCOCC2)CC1.Cl [PNU37883A]
- inhibition of basal Kir6.1 mutation activities, comparison ([1]; at saturating doses): more effective than glibenclamide or repaglinide
- sensitivity of mutation-caused hyperpolarization to reversal by inhibitor [1]: very poorly sensitive
- sensitivity of mutation-caused hyperpolarization to reversal by inhibitor (Kir6.1[D338E]): uniquely insensitive
- reversal of mutation-caused hyperpolarization by inhibitor (hKir6.1[A46V]): readily reversed
- reversal of mutation-caused hyperpolarization by inhibitor [2]: readily reversed
- effects on cardiac function (cardiac function): Fatal effects

Structure (SMILES): CC1=NS(=O)(=O)c2cc(Cl)ccc2N1 [diazoxide]
- activation of Tl influx by KCO (WT hKir6.1/hSUR2B [3]; WT): no effect
- activation of Tl influx by KCO (hKir6.1[V65M]/hSUR2B; hKir6.1[V65M]): measurable activation
- activation of Tl influx by KCO (hKir6.1/hSUR2B[R1154Q]): not activated
- concentrations generating clear KATP-dependent hyperpolarization signals (WT hKir6.1/hSUR2B [4]; 1 mM [K+]o): above 1 μM
- effect on membrane potential (DiBAC4(3) fluorescence) (WT hKir6.1/hSUR2B [4]; 1 mM [K+]o): dose-dependently hyperpolarized

Structure (SMILES): C=C[C@@]1(C)CC(=O)[C@]2(O)[C@@]3(C)[C@@H](O)CCC(C)(C)[C@@H]3[C@H](O)[C@H](OC(C)=O)[C@@]2(C)O1 [forskolin]
- Tl influx signal with forskolin (WT hKir6.1/hSUR2B [3]; WT, 10 μM forskolin): failed to generate measurable
- Tl-influx rate with forskolin (hKir6.1[V65M]/hSUR2B; hKir6.1[V65M], 10 μM forskolin): increased
- Tl-influx rate with forskolin (hKir6.1[C176S]/hSUR2B; hKir6.1[C176S], 10 μM forskolin): increased
- Tl-influx rate with forskolin (hKir6.1[E189K]/hSUR2B; hKir6.1[E189K], 10 μM forskolin): increased
- Tl-influx rate with forskolin (hKir6.1[D338E]/hSUR2B; hKir6.1[D338E], 10 μM forskolin): increased
- response of Tl-influx rate to forskolin ([5]; 10 μM forskolin): essentially insensitive
- effect of forskolin on membrane potential (DiBAC4(3)) (WT hKir6.1/hSUR2B [4]; 10 μM forskolin): significant hyperpolarization

Structure (SMILES): COc1ccc(Cl)cc1C(=O)NCCc1ccc(S(=O)(=O)NC(=O)NC2CCCCC2)cc1 [glibenclamide]
- Hill coefficient, glibenclamide inhibition (WT hKir6.1/hSUR2B [3]; WT, 100 μM pinacidil, fit with eq. 4): 2.9 ± 6.0
- Hill coefficient, glibenclamide inhibition (hKir6.1[A46V]/hSUR2B; 100 μM pinacidil, fit with eq. 4): 1.9 ± 0.3
- Hill coefficient, glibenclamide inhibition (hKir6.1[V65M]/hSUR2B; Kir6.1[V65M], 100 μM pinacidil, fit with eq. 4): 1.8 ± 0.8
- Hill coefficient, glibenclamide inhibition (hKir6.1[C176S]/hSUR2B; Kir6.1[C176S], 100 μM pinacidil, fit with eq. 4): 1.1 ± 0.5
- Hill coefficient, glibenclamide inhibition (hKir6.1[E189K]/hSUR2B; Kir6.1[E189K], 100 μM pinacidil, fit with eq. 4): 1.0 ± 0.2
- Hill coefficient, glibenclamide inhibition (hKir6.1[D338E]/hSUR2B; Kir6.1[D338E], 100 μM pinacidil, fit with eq. 4): 1.5 ± 0.4
- glibenclamide sensitivity (IPin+Glib/IPin) compared with WT ([6]; pinacidil-activated current): markedly reduced
- sensitivity of mutation-caused hyperpolarization to reversal by inhibitor [1]: very poorly sensitive
- sensitivity of mutation-caused hyperpolarization to reversal by inhibitor (hSUR2B[R1154W]): uniquely insensitive
- reversal of mutation-caused hyperpolarization by inhibitor (hKir6.1[A46V]): readily reversed
- reversal of mutation-caused hyperpolarization by inhibitor [2]: readily reversed
- glibenclamide concentration that effectively blocked basal activity [2, 7]: 100 to 300 nM
- glibenclamide concentration that markedly inhibited ([2]; most SUR2 CS mutations): < 100 nM
- effect on CS-associated cardiovascular abnormalities (SUR2[A478V] mice): reversed CS-associated cardiovascular abnormalities
- effect on gastric motility (gastric motility): restored gastric motility

Structure (SMILES): CCOc1cc(CC(=O)N[C@@H](CC(C)C)c2ccccc2N2CCCCC2)ccc1C(=O)O [repaglinide]
- sensitivity of mutation-caused hyperpolarization to reversal by inhibitor [1]: very poorly sensitive
- reversal of mutation-caused hyperpolarization by inhibitor (hKir6.1[A46V]): readily reversed
- reversal of mutation-caused hyperpolarization by inhibitor [2]: readily reversed
- block of basal activity compared with glibenclamide [2, 7]: more effectively
